Results taken from ChEMBL document CHEMBL2074476, “Contribution of organic anion transporting polypeptide OATP-C to hepatic elimination of the opioid pentapeptide analogue [D-Ala2, D-Leu5]-enkephalin” (J Pharm Pharmacol, 2003).
Where a SMILES comes first, the peptide text is derived from it. [ ]: non-standard residue; d: D form.

Assays:
[1] = target: T1, Solute carrier organic anion transporter family member 1B1 (Homo sapiens, UniProt Q9Y6L6); experiment: TP_TRANSPORTER: inhibition of E1S uptake (E1S: 0.004 uM, YdAG: 1000 uM) in Xenopus laevis oocytes; assay type: functional, cell-based; details: oocyte
T1 sequence (Q9Y6L6 whole entry): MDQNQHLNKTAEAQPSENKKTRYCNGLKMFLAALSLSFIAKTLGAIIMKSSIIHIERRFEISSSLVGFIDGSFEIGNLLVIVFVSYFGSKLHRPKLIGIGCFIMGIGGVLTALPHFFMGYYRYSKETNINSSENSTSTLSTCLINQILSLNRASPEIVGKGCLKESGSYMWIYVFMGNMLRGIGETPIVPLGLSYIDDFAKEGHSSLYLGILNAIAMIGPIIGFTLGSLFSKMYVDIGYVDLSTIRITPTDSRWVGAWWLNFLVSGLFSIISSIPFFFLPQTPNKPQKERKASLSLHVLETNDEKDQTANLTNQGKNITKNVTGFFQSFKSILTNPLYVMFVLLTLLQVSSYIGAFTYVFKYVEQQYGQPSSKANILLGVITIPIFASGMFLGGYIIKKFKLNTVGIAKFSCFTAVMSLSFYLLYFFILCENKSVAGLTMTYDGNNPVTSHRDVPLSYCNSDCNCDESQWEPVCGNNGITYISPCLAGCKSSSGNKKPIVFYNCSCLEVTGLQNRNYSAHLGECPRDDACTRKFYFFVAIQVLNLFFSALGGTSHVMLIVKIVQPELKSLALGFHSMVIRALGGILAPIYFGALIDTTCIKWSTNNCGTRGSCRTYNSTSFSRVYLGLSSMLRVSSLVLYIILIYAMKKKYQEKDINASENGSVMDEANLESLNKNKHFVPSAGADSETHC
How it was run: (§1)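 Oocytes injected with OATP-C cRNA (25 ng), cultured 3 days in modified Barth's solution, then incubated 30 min at 25 °C in medium 1 (pH 7.4) with [3H]estrone-3-sulfate (4 nM) plus or minus inhibitor. OATP-C-specific uptake = total minus water-injected oocyte uptake, expressed as percent of control; mean ± s.e.m., n = 5–10.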

[2] = target: T1, Solute carrier organic anion transporter family member 1B1; experiment: TP_TRANSPORTER: inhibition of E1S uptake (E1S: 0.004 uM, CCK-8: 100 uM) in Xenopus laevis oocytes; assay type: functional, cell-based; set-up: scale not given: the % may be the effect or the level left; details: oocyte; how it was run: as §1
[3] = target: T1, Solute carrier organic anion transporter family member 1B1; experiment: TP_TRANSPORTER: inhibition of E1S uptake (E1S: 0.004 uM, PAH: 500 uM) in Xenopus laevis oocytes; assay type: functional, cell-based; details: oocyte; how it was run: as §1
[4] = target: T1, Solute carrier organic anion transporter family member 1B1; experiment: TP_TRANSPORTER: inhibition of E1S uptake (E1S: 0.004 uM, Gly4: 5000 uM) in Xenopus laevis oocytes; assay type: functional, cell-based; details: oocyte; how it was run: as §1
[5] = target: T2, Solute carrier organic anion transporter family member 1B1 (OATP1B1) (Homo sapiens, UniProt Q9Y6L6); experiment: TP_TRANSPORTER: inhibition of E1S uptake (E1S: 0.004 uM, Quinidine: 500 uM) in Xenopus laevis oocytes; assay type: functional, cell-based, Oocyte; set-up: scale not given: the % may be the effect or the level left; details: probe E1S (0.004 uM), read-out: Activity; how it was run: as §1
T2 sequence (Q9Y6L6 whole entry): T1 sequence (Q9Y6L6 whole entry)

[6] = target: T2, Solute carrier organic anion transporter family member 1B1 (OATP1B1); experiment: in vitro; details: xenopus laevis, Xenopus laevis oocytes, probe E1S (0.004 uM)
[7] = target: T1, Solute carrier organic anion transporter family member 1B1; experiment: TP_TRANSPORTER: uptake of [D-Pen2,D-Pen5]-enkephalin at a concentration of 0.02 u M in Xenopus laevis oocytes; assay type: functional, cell-based; details: oocyte, 0.02 µM
How it was run: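 OATP-C cRNA- or water-injected oocytes incubated 60 min at 25 °C in medium 1 (pH 7.4) with [3H]DPDPE (20 nM). Washed with ice-cold buffer, solubilized in 5% SDS, radioactivity counted. Uptake given as cell-to-medium ratio (uptake amount divided by medium concentration); mean ± s.e.m., n = 5–10.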

[8] = target: T2, Solute carrier organic anion transporter family member 1B1 (OATP1B1); experiment: TP_TRANSPORTER: inhibition of E1S uptake (E1S: 0.004 uM, DADLE: 1000 uM) in Xenopus laevis oocytes; assay type: functional, cell-based, Oocyte; set-up: scale not given: the % may be the effect or the level left; details: probe E1S (0.004 uM), read-out: Activity; how it was run: as §1
[9] = target: T2, Solute carrier organic anion transporter family member 1B1 (OATP1B1); experiment: TP_TRANSPORTER: inhibition of E1S uptake (E1S: 0.004 uM, YGG: 1000 uM) in Xenopus laevis oocytes; assay type: functional, cell-based, Oocyte; set-up: scale not given: the % may be the effect or the level left; details: probe E1S (0.004 uM), read-out: Activity; how it was run: as §1
[10] = target: T2, Solute carrier organic anion transporter family member 1B1 (OATP1B1); experiment: TP_TRANSPORTER: inhibition of E1S uptake (E1S: 0.004 uM, BSP: 50 uM) in Xenopus laevis oocytes; assay type: functional, cell-based, Oocyte; set-up: scale not given: the % may be the effect or the level left; details: probe E1S (0.004 uM), read-out: Activity; how it was run: as §1
[11] = target: T2, Solute carrier organic anion transporter family member 1B1 (OATP1B1); experiment: TP_TRANSPORTER: inhibition of DPDPE uptake (DPDPE: 0.02 uM) in Xenopus laevis oocytes; assay type: functional, cell-based, Oocyte; set-up: scale not given: the % may be the effect or the level left; details: probe DPDPE (0.02 uM)
[12] = target: T1, Solute carrier organic anion transporter family member 1B1; experiment: TP_TRANSPORTER: inhibition of E1S uptake (E1S: 0.004 uM, Carnitine: 50 uM) in Xenopus laevis oocytes; assay type: functional, cell-based; details: oocyte; how it was run: as §1
[13] = target: T2, Solute carrier organic anion transporter family member 1B1 (OATP1B1); experiment: TP_TRANSPORTER: inhibition of E1S uptake (E1S: 0.004 uM, des-tyrosine DADLE: 1000 uM) in Xenopus laevis oocytes; assay type: functional, cell-based, Oocyte; set-up: scale not given: the % may be the effect or the level left; details: probe E1S (0.004 uM), read-out: Activity; how it was run: as §1
[14] = target: T2, Solute carrier organic anion transporter family member 1B1 (OATP1B1); experiment: TP_TRANSPORTER: inhibition of E1S uptake (E1S: 0.004 uM, Ala5: 5000 uM) in Xenopus laevis oocytes; assay type: functional, cell-based, Oocyte; set-up: scale not given: the % may be the effect or the level left; details: probe E1S (0.004 uM), read-out: Activity; how it was run: as §1
[15] = target: T1, Solute carrier organic anion transporter family member 1B1; experiment: TP_TRANSPORTER: inhibition of E1S uptake (E1S: 0.004 uM, Ala4: 5000 uM) in Xenopus laevis oocytes; assay type: functional, cell-based; details: oocyte; how it was run: as §1

Question: `C[C@@H](NC(=O)[C@@H](N)Cc1ccc(O)cc1)C(=O)NCC(=O)O` (H-Tyr-[dA]-Gly-OH) was tested. Which Activity [1] did it give?
Answer: The Activity was “is not an inhibitor [-]”.

Question: `CSCC[C@H](NC(=O)[C@H](Cc1ccc(OS(=O)(=O)O)cc1)NC(=O)[C@@H](N)CC(=O)O)C(=O)NCC(=O)N[C@@H](Cc1c[nH]c2ccccc12)C(=O)N[C@@H](CCSC)C(=O)N[C@@H](CC(=O)O)C(=O)N[C@@H](Cc1ccccc1)C(N)=O` [SINCALIDE] was tested. Which Activity [2] did it give?
Answer: The Activity was 9.1%.

Question: `Nc1ccc(C(=O)NCC(=O)O)cc1` [AMINOHIPPURIC ACID] was tested. Which Activity [3] did it give?
Answer: The Activity was “is not an inhibitor [-]”.

Question: Which Activity [4] does the source give for `NCC(=O)NCC(=O)NCC(=O)NCC(=O)O` (H-GGGG-OH) here?
Answer: The Activity was “is not an inhibitor [-]”.

Question: For `C=C[C@H]1C[N@@]2CC[C@H]1C[C@@H]2[C@@H](O)c1ccnc2ccc(OC)cc12` [QUINIDINE], which activity at 500 µM [5] is on record?
Answer: Its activity at 500 µM is 81%.

Question: Which activity at 1000 µM [6] does the source give for `CC(C)C[C@H](NC(=O)[C@H](Cc1ccccc1)NC(=O)CNC(=O)CNC(=O)[C@@H](N)Cc1ccc(O)cc1)C(=O)O` [ENKEPHALIN] here?
Answer: The activity at 1000 µM was 26.8%.

Question: With `CC1(C)SSC(C)(C)[C@@H](NC(=O)[C@@H](N)Cc2ccc(O)cc2)C(=O)NCC(=O)N[C@@H](Cc2ccccc2)C(=O)N[C@H]1C(=O)O` as the compound, how does the Activity [7] read?
Answer: Its Activity is “substrate [+]”.

Question: With `CC(C)C[C@@H](NC(=O)[C@H](Cc1ccccc1)NC(=O)CNC(=O)[C@@H](C)NC(=O)[C@@H](N)Cc1ccc(O)cc1)C(=O)O` [DADLE] as the compound, how does the activity at 1000 µM [8] read?
Answer: The activity at 1000 µM was 35.4%.

Question: With `N[C@@H](Cc1ccc(O)cc1)C(=O)NCC(=O)NCC(=O)O` (H-Tyr-Gly-Gly-OH) as the compound, how does the activity at 1000 µM [9] read?
Answer: The activity at 1000 µM was 77.2%.

Question: Which results are given for `O=C1OC(c2ccc(O)c(S(=O)(=O)O)c2)(c2ccc(O)c(S(=O)(=O)O)c2)c2c(Br)c(Br)c(Br)c(Br)c21` [SULFOBROMOPHTHALEIN SODIUM]?
Answer: activity at 50 µM [10]: 8%; Activity [11]: 25%

Question: Which Activity [12] does the source give for `C[N+](C)(C)CC(O)CC(=O)[O-]` (stereo unspecified) [CARNITINE] here?
Answer: Its Activity is “is not an inhibitor [-]”.

Question: How did the Activity [11] turn out when `C[C@]12CC[C@@H]3c4ccc(OS(=O)(=O)O)cc4CC[C@H]3[C@@H]1CCC2=O` [ESTRONE SULFURIC ACID] was run?
Answer: Its Activity is 50%.

Question: With `CC(C)C[C@@H](NC(=O)[C@H](Cc1ccccc1)NC(=O)CNC(=O)[C@@H](C)N)C(=O)O` as the compound, how does the activity at 1000 µM [13] read?
Answer: The activity at 1000 µM was 62.5%.

Question: How did the activity at 5000 µM [14] turn out when `C[C@H](N)C(=O)N[C@@H](C)C(=O)N[C@@H](C)C(=O)N[C@@H](C)C(=O)N[C@@H](C)C(=O)O` was run?
Answer: Its activity at 5000 µM is 86.3%.

Question: `C[C@H](N)C(=O)N[C@@H](C)C(=O)N[C@@H](C)C(=O)N[C@@H](C)C(=O)O` (H-AAAA-OH) was tested. Which Activity [15] did it give?
Answer: The Activity was “is not an inhibitor [-]”.
